Measured values pooled from the literature.
Target: Mitogen-activated protein kinase 6 (MAPK6, Homo sapiens, UniProt Q16659)

SMILES | assay | setting | remaining binding [%]
CN(C)c1ncnc(-c2ccc3nc(Nc4cc(CN5CCN(C(=O)CC(F)(F)F)CC5)ccn4)[nH]c3c2)c1Cl | cell-free assay, competition with immobilised ligand | 1 µM | 100
CN(CCCC(F)(F)F)c1nccc(-c2cnn3ncccc23)n1 | binding | 1 µM | 90
CCN1CCN(Cc2ccc(C(=O)Nc3ccc(C)c(Oc4ccc5c(c4)CC(=O)N5)c3)cc2C(F)(F)F)CC1 | binding, competition with immobilised ligand | 1 µM | 100
Nc1ncc2c(n1)-c1c([nH]c3ccc(C#CC4CC4)cc13)CCCC2 | binding, competition with immobilised ligand | 1 µM | 100
N[C@H]1CCN(c2nccc(-c3cnn4ncccc34)n2)C1 | binding | 1 µM | 98
Cn1nc(C(=O)NCc2ccc(C(=O)O)cc2)cc1-c1ccc2[nH]ccc2c1 | cell-free assay, competition with immobilised ligand | 0.1 µM | 100
CN(C)c1nccc(-c2cnc3ncccn23)n1 | binding | 1 µM | 93
O=C(NCCCN1CCOCC1)c1ccc(Nc2nccc(-c3cc4ccccc4s3)n2)cc1 | binding, competition with immobilised ligand | 1 µM | 48
Cc1cnn2ncc(-c3ccnc(N(C)C)n3)c2c1 | binding | 1 µM | 98
COc1cnc(Nc2cccc(S(N)(=O)=O)c2)nc1N1CCN(c2ccccc2)C(=O)C1 | binding, competition with immobilised ligand | 1 µM | 100
O=C(c1ccc(Nc2ncc(Cl)c(-c3cc4ccccc4s3)n2)cc1)N1CCC(N2CCCC2)CC1 | binding, competition with immobilised ligand | 1 µM | 0
COc1cnc(Nc2cccc(S(N)(=O)=O)c2)nc1N1CCN(c2ccccc2)CC1 | binding, competition with immobilised ligand | 1 µM | 100
O=C(Nc1c[nH]nc1C(=O)NC1CCNCC1)c1cc(F)cc(F)c1 | binding, competition with immobilised ligand | 1 µM | 89
CN(C(=O)c1ccccc1)c1cc(N(C)c2ccc3c(c2)CCc2ccc(C(=O)NCCN4CCOCC4)cc2C3=O)ccc1F | cell-free assay, competition with immobilised ligand | 1 µM | 100
O=C(c1ccc(Nc2nccc(-c3cc4ccccc4s3)n2)cc1)N1CCC(N2CCCC2)CC1 | binding, competition with immobilised ligand | 1 µM | 11
CC(=O)C1=C(C)N(c2cccc(C(F)(F)F)c2)C(=O)N[C@@H]1c1ccc(C#N)nc1 | cell-free assay, competition with immobilised ligand | 1 µM | 75.8
F[C@@H]1CCN(c2nccc(-c3cnn4ncccc34)n2)C1 | binding | 1 µM | 74
CC(C)CC(=O)N1CCc2nc(-c3ccc(Br)cc3)nc(N(C)Cc3ccccc3)c2C1 | cell-free assay, competition with immobilised ligand | 0.1 µM | 100
FC(F)(F)Oc1cccc(-c2cnc3ccc(-c4ccncc4)nn23)c1 | cell-free assay, competition with immobilised ligand | 5 µM | 91
COc1ncc2cc3ccccc3nc2c1C#N | cell-free assay, competition with immobilised ligand | 5 µM | 90
C[C@@H](c1cccc(C#N)c1)n1cc(Cl)cc(C(N)=O)c1=N | cell-free assay, competition with immobilised ligand | 1 µM | 100
C[C@H]1CCN(c2nccc(-c3cnn4ncccc34)n2)C1 | binding | 1 µM | 83
